From PMC5402717 (Pain, 2017)
Entries after “also recorded” stand apart in the source; their conditions may differ. One block for each compound: values may come before it.

Legend:
[1] = biological target: PKG-1α; details: cited from earlier work
[2] = test system: panel of 274 kinases; test: Kinase panel screening, overall selectivity; format: biochemical
[3] = test system: Sprague-Dawley rats; test: CFA-induced thermal hyperalgesia; format: in vivo, rat
Summary of the method: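 Male Sprague-Dawley rats (250-300 g) given 100 μL CFA intraplantar; one day later, test compound was given intrathecally at L4/L5 (15 μL, 1% DMSO/saline, saline flush) or into the tail vein (1 mL, quarter normal saline), vs vehicle. Hargreaves radiant heat test: glass at 30°C, 30 min acclimation, baseline latency ~10 s, 20 s cutoff. Both paws tested the following day, double-blind.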

[4] = test system: Sprague-Dawley rats; test: MIA-induced osteoarthritic knee joint pain; format: in vivo, rat; details: 5 nmol intra-articular 14 days after MIA
Summary of the method: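 Baseline hind-limb weight bearing taken on day 0. Rats then received 3 mg MIA in 50 μL saline into the right knee and saline into the left. At 14 days, 5 nmol test compound or quarter-saline vehicle (50 μL) was given intra-articularly. Incapacitance tester: paw force averaged over 5 s, 3 trials per point, expressed as percent difference between limbs.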

[5] = biological target: recombinant catalytic domain of human PKA (Homo sapiens, UniProt P17612); test: In vitro cAMP-dependent kinase; format: biochemical
Summary of the method: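 Recombinant human PKA catalytic domain with kemptide substrate; activity measured as 32P incorporation from [γ-32P]ATP in Tris buffer. Labeled peptide captured on cellulose phosphate filters and counted by β-scintillation. IC50s are single determinations run in duplicate.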

[6] = Tissue distribution of N46 in vivo; details: rat, tail vein injection
Summary of the method: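 Test compound injected into the rat tail vein. Tissues homogenized in 0.1N sodium carbonate (2 mL) plus methanol (6 mL), centrifuged, and supernatant analyzed by LC/MS. C18 column, acetonitrile-water gradient 0-100% over 20 min, detection at 220 nm. Results corrected for % recovery using spiked standard curves.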

[7] = test system: Sprague-Dawley rats; test: Capsaicin-induced mechanical hypersensitivity; format: in vivo, rat; details: 10 nmol N46 into hind paw, no capsaicin
Summary of the method: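 Male Sprague-Dawley rats given 10 nmol test compound intraplantar, without capsaicin. von Frey hairs (0.4-15 g) applied for ~6 s each, up-down sequence starting at 2 g. 50% paw withdrawal threshold calculated by the Chaplan method at set times after injection; n = 15 per group; double-blind.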

[8] = Heart rate and blood pressure monitoring after N46 injection; format: in vivo, rat; details: injected 1uM N46, monitored 30 minutes; data not shown
Summary of the method: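 Heart rate and systolic and diastolic blood pressure recorded for a 30 min baseline, then 1uM test compound injected and monitoring continued for 30 min.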

[9] = General observation for abnormalities or deficits; format: in vivo, rat; details: N46-injected rats
[10] = biological target: T1, purified bovine PKG-1α (Bos taurus, UniProt P00516); test: In vitro protein kinase G assay; format: biochemical; details: for IC50: IC50 for PKG-1α
T1 sequence (P00516 1-671): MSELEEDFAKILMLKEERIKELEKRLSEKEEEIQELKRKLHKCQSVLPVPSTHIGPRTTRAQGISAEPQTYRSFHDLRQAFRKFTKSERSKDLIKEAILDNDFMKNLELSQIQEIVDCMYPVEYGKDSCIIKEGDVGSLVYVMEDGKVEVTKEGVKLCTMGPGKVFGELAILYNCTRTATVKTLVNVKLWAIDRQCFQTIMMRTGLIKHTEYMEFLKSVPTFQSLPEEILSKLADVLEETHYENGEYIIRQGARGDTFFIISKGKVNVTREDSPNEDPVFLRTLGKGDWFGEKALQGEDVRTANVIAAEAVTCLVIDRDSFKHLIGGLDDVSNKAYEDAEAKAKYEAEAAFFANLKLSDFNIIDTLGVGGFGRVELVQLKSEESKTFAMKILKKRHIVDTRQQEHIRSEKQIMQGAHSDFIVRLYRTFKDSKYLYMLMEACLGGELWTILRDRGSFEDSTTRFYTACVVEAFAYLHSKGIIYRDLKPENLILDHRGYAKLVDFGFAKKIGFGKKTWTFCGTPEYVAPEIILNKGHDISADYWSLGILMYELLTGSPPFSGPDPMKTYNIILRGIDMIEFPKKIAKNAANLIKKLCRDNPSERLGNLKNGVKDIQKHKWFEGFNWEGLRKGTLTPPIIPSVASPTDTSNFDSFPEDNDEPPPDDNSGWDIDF
Summary of the method: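 Reaction started with 10 μM [32P]-ATP, run 20 min at 37°C, stopped with 50 mM EDTA. Peptide captured on phosphocellulose filters, counted by β-scintillation. IC50s are single determinations in duplicate.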

[11] = Stability of N46 in plasma in vitro; format: in vitro ADME; details: rat plasma, 37°C
[12] = biological target: cardiac hERG potassium channel (Homo sapiens, UniProt Q12809); test: hERG tail current recording; format: cell-based
Summary of the method: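 hERG tail currents evoked by a voltage protocol applied every 10 s. Test compound applied cumulatively at 0.1, 0.3, 1.0, 3, 10 and 30 μM, 5 min per concentration, with 1 μM cisapride as positive control. Mean percent inhibition from 13 cells gave a 6-point curve, from which IC50 was calculated.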

[13] = test system: PKG-1α; test: PKG-1α activity in sciatic nerve segment after capsaicin injection; format: in vivo, rat; details: capsaicin 0.1 μM under the perineurium of the sciatic nerve, 30 minutes
Summary of the method: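 Capsaicin (0.1 μM) injected under the sciatic nerve perineurium, with an equal vehicle volume into the contralateral nerve. After 30 min, the 1 cm segment containing the injection site was harvested and homogenized. Equal-protein samples were assayed for PKG-1α activity; N = 4.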

cardiac hERG potassium channel, sequence (Q12809 whole entry): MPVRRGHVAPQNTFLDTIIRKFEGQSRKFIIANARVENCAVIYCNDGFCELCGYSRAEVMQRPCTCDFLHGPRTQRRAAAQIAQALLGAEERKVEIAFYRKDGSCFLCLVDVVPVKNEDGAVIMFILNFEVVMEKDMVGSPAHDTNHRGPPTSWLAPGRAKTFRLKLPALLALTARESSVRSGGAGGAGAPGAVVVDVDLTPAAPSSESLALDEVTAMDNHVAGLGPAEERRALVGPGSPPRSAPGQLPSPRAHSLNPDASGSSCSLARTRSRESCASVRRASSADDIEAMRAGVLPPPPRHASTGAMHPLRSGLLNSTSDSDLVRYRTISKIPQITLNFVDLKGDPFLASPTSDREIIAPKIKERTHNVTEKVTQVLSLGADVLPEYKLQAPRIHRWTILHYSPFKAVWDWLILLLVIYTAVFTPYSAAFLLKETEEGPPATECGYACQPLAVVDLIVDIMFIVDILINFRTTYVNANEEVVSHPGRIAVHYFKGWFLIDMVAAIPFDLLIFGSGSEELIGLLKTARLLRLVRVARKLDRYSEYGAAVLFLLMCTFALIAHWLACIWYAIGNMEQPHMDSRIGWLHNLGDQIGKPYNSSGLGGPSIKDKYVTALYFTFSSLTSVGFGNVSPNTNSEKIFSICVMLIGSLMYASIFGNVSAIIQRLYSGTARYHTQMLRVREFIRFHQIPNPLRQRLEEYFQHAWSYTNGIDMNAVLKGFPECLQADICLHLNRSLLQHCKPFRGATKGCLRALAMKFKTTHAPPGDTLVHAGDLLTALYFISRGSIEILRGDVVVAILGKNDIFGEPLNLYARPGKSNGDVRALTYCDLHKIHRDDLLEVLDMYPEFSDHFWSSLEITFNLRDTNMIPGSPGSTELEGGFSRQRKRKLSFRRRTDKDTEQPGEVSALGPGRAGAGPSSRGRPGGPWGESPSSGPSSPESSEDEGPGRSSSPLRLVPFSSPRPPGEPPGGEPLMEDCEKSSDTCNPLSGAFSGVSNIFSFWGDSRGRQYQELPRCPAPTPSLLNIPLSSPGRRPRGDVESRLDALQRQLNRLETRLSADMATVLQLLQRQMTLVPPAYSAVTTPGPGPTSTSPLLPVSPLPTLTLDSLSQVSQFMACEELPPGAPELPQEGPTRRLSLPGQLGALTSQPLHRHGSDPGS

Compound: COC(=O)[C@@]1(OC)C[C@H]2O[C@]1(C)n1c3ccccc3c3c4c(c5c6ccccc6n2c5c31)C(=O)N(C)C4 [KT5823]
Ki [1]: 234 nM

number of kinases inhibited more than 50% ([2]; 750 nM N46): 12
off-target hit rate (kinases inhibited by more than 50%) ([2]; 12 out of 274, dose of N46 where PKG-1 was inhibited 100%): 4.4%
IC50 [5]: 5000 nM
presence in the CNS [6]: not detected in the CNS
fold difference of IC50, PKA versus PKG-1α [10]: 714 fold
IC50 [10]: 7.5 nM
IC50 ([10]; 10 μM ATP, 37°C, 20 minutes): 7 nM
type of inhibition of PKG-1α (kinetic studies) ([10]; data not shown): noncompetitive inhibitor
stability in plasma (time stable) [11]: at least 7 hours
Compound: CCCOc1ccc(OC)c(F)c1C(=O)c1ccc(C(=O)N[C@@H]2CNC[C@H]2NC(=O)c2ccc3[nH]ncc3c2)cc1 [N46, N-((3R,4R)-4-(4-(2-fluoro-3-methoxy-6-propoxybenzoyl)benzamido)pyrrolidin-3-yl)-1H-indazole-5-carboxamide]
thermal hyperalgesia (PWL), CFA-injected paw ([3]; 0.25 nmol intrathecal 1 day after CFA, measured post-CFA day 2, vs vehicle): marked reduction
thermal hyperalgesia (PWL), CFA-injected paw ([3]; 1 nmol into the tail vein 1 day after CFA, 24 hours later, vs vehicle): significantly increased the PWL; also recorded: significantly reduced the heat hyperalgesia
duration of relief after a single injection ([3]; CFA model): at least 24 hours
thermal threshold, contralateral noninflamed paw ([3]; N46 intrathecal): no significant changes
duration of relief after a single injection [4]: 7 days
weight bearing distribution ([4]; days 15 and 21, vs vehicle): significant improvement in weight bearing distribution; also recorded: significantly reversed the MIA-induced shift in weight bearing
mechanical threshold, N46 alone [7]: had no effect
heart rate and systolic and diastolic blood pressure [8]: no significant effect
sedation [9]: no evidence of sedation
IC50 [12]: 4470 nM

Compound: Nc1nc2c(nc(Sc3ccc(Cl)cc3)n2[C@@H]2O[C@@H]3CO[P@@](=O)(S)O[C@H]3[C@H]2O)c(=O)[nH]1 [RPG, Rp-8-pCPT-cGMPS, reference compound]
Ki [1]: 500 nM
thermal hyperalgesia (PWL), CFA-injected paw ([3]; 250 nmol intrathecal 1 day after CFA, PWL measured the following day, vs vehicle): alleviated significantly; also recorded: significant improvement in mean PWL
thermal threshold, contralateral noninflamed paw ([3]; RPG intrathecal): no significant changes

Compound: COc1cc(CNC(=O)CCCC/C=C/C(C)C)ccc1O [capsaicin]
PKG-1α in the nerve segment that was active [13]: 40 ± 15%
